One series concerns the target Carbonic anhydrase 9 (Homo sapiens, UniProt Q16790). Nature of the series: Inhibition of recombinant human catalytic domain of carbonic anhydrase-9 preincubated for 15 mins by stopped-flow CO2 hydration assay.
Series [1] deals with HT-29. Nature of the series: Reduction in hypoxia-induced extracellular acidosis in human HT-29 cells at 1 mM after 24 hrs. The class given is functional, cell-based. The gist of the method:
(§1)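 Exponentially growing HT-29 or HeLa cells were cultured in DMEM with 10% FBS, under hypoxia (0.2% O₂, 5% CO₂, balance N₂) or normoxia (20% O₂, 5% CO₂). Compounds were added in medium with 1% DMSO at final 0.1 or 1 mM. Medium pH was measured before and immediately after incubation, reported as ΔpHe, as mean ± SD of at least three independent experiments.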

Series [2] has as its system HeLa. Kind of series: Reduction in hypoxia-induced extracellular acidosis in human HeLa cells at 1 mM after 24 hrs. The class given is functional, cell-based. The essentials: as §1
A further series concerns the target Carbonic anhydrase 12 (Homo sapiens, UniProt O43570). Kind of series: Inhibition of recombinant human catalytic domain of carbonic anhydrase-12 preincubated for 15 mins by stopped-flow CO2 hydration assay.
The next series concerns the target Carbonic anhydrase 2 (Homo sapiens, UniProt P00918). Nature of the series: Inhibition of full length human cytosolic carbonic anhydrase-2 preincubated for 15 mins by stopped-flow CO2 hydration assay.
For another series, the target named is Carbonic anhydrase 1 (Homo sapiens, UniProt P00915). Nature of the series: Inhibition of full length human cytosolic carbonic anhydrase-1 preincubated for 15 mins by stopped-flow CO2 hydration assay.
Chain of Carbonic anhydrase 1 (P00915 whole entry): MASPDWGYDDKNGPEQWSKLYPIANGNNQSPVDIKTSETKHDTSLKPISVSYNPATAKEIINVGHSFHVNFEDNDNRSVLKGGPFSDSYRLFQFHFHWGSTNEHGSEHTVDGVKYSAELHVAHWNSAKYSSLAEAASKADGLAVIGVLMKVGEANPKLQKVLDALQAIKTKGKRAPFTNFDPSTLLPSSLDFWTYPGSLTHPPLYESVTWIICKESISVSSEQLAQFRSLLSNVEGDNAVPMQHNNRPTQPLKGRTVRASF
Series [3] deals with HeLa. Nature of the series: Reduction in hypoxia-induced extracellular acidosis in human HeLa cells at 0.1 to 1 mM after 24 hrs. The class given is functional, cell-based. The essentials: as §1
Series [4] relates to Mus musculus. Nature of the series: Toxicity in NMRI-nu mouse xenografted with HT-29 cells assessed as body weight loss at 5 mg/kg, iv administered on day 3 for 3 weeks. Set-up: dose 5 mg/kg, route intravenous. The following applies: in vivo, 504 h. The class given is organism-based.
Series [5] deals with HT-29. Kind of series: Antitumor activity against human HT-29 cells xenografted in NMRI-nu mouse assessed as time to reach 4x starting volume of tumor at 5 mg/kg, iv administered on day 3 for 3 weeks (reference value: 14.07 days). The format is functional. The essentials:
(§2)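 HT-29 cells in Matrigel were injected s.c. into the lateral flank of adult NMRI-nu mice (28−32 g). Dosing started at a tumour volume of 250 mm³ and was given i.v. One arm received 10 mg/kg daily for 3 days in 0.9% NaCl with 1% DMSO via the lateral tail vein. The other arm received 5 mg/kg at day 3. The schedule was repeated over 3 weeks. Read-out was time to reach 4× starting tumour volume against vehicle.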

In series [6] the test system is HT-29. Kind of series: Antitumor activity against human HT-29 cells xenografted in NMRI-nu mouse assessed as tumor growth inhibition at 5 mg/kg, iv administered on day 3 for 3 weeks. More on the design: dose 5 mg/kg. The class given is functional, organism-based. The essentials: as §2
The subject of series [7] is Mus musculus. Nature of the series: Toxicity in NMRI-nu mouse xenografted with HT-29 cells assessed as body weight loss at 10 mg/kg, iv administered 3 days per week for 3 weeks. The class given is organism-based. Set-up: dose 10 mg/kg, route intravenous. The following applies: in vivo.
Series [8] has as its system HT-29. Kind of series: Antitumor activity against human HT-29 cells xenografted in NMRI-nu mouse assessed as time to reach 4x starting volume of tumor at 10 mg/kg, iv administered 3 days per week for 3 weeks (reference value: 14.07 days). The class given is functional. The gist of the method:
as §2

The subject of series [9] is HT-29. Nature of the series: Antitumor activity against human HT-29 cells xenografted in NMRI-nu mouse assessed as tumor growth inhibition at 10 mg/kg, iv administered 3 days per week for 3 weeks. The class given is functional, organism-based. More on the design: dose 10 mg/kg. The essentials: as §2
(In general: In xenograft studies the graft and the host belong to different species.)

Series [10] concerns HeLa. Kind of series: Reduction in hypoxia-induced extracellular acidosis in human HeLa cells after 24 hrs. The format is functional, cell-based. The essentials: as §1
Series [11] has as its system HT-29. Kind of series: Reduction in hypoxia-induced extracellular acidosis in human HT-29 cells after 24 hrs. The class given is functional, cell-based. The essentials: as §1

The values below come from ChEMBL document CHEMBL3085663, “Hypoxia-targeting carbonic anhydrase IX inhibitors by a new series of nitroimidazole-sulfonamides/sulfamides/sulfamates” (J Med Chem, 2013).

pKi: −log10 of the molar value. Activity calls are given as the source filed them. The calls are words filed in the database; no cut-off is given here. Bounds are passed on as bounds.

For orientation: pKi means the Ki on a negative log10 scale, so that one unit is a factor of ten.

Chain of Carbonic anhydrase 12 (O43570 whole entry, the tested form may be a part): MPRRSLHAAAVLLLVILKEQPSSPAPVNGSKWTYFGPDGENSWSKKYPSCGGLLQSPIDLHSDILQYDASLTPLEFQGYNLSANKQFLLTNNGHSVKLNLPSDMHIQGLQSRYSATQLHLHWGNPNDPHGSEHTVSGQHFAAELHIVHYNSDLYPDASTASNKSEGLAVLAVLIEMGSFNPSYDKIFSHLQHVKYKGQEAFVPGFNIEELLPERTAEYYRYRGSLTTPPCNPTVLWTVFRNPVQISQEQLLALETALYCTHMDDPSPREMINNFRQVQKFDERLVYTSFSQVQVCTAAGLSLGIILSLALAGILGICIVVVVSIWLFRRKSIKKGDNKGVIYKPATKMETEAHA

Regarding `Cc1nccn1CCCNS(N)(=O)=O`, the pKi at Carbonic anhydrase 9 is 7.68.
Turning to `Cc1ncc([N+](=O)[O-])n1CCOS(N)(=O)=O`, the result in the series with HT-29 [1] and with HeLa [2] was Active.
As to `Cc1ncc([N+](=O)[O-])n1CCNC(=S)NCc1ccc(S(N)(=O)=O)cc1`, the pKi on Carbonic anhydrase 9 is 8.14.
`Cc1ncc([N+](=O)[O-])n1CCNC(=S)Nc1ccc(S(N)(=O)=O)cc1`: the outcome with HT-29 [1] and with HeLa [2] was Active. For the same molecule, at Carbonic anhydrase 9, the pKi was 8.14.
`Cc1ncc([N+](=O)[O-])n1CCNS(C)(=O)=O`: the pKi at Carbonic anhydrase 12, on Carbonic anhydrase 9, at Carbonic anhydrase 2 and on Carbonic anhydrase 1 was under 4.70 in each case.
For the molecule `Cc1ncc([N+](=O)[O-])n1CCNC(=S)NCCc1ccc(S(N)(=O)=O)cc1`, the result in the series on HeLa [3], in the series with HT-29 [1] and in the series on HeLa [2] was Active. Moreover, the pKi at Carbonic anhydrase 9 was 8.08.
In the case of `COc1cccc2c1C(=O)c1c(O)c3c(c(O)c1C2=O)C[C@@](O)(C(=O)CO)C[C@@H]3O[C@H]1C[C@H](N)[C@H](O)[C@H](C)O1` [DOXORUBICIN], in the series with Mus musculus [4], the Activity result was “Non-toxic”. Moreover, the Time in the series on HT-29 [5] turned out to be 23.39 days. The TGI entry in the series with HT-29 [6] was “Active”.
As for `NS(=O)(=O)NCCn1ccnc1[N+](=O)[O-]`, on Carbonic anhydrase 9, the pKi is 7.39.
Turning to `Cc1ncc([N+](=O)[O-])n1CCNS(N)(=O)=O` [DTP-348], the results for the Activity entry in the series with Mus musculus [7], with HeLa [10] and in the series with HT-29 [11] were “Non-toxic”, “Dose-dependent effect” and “Dose-dependent effect”, respectively. The Time in the series on HT-29 [8] was determined as 25.43 days. Also, in the series with HT-29 [9], the TGI result is “Active”. For the same molecule, the result in the series on HT-29 [1] and in the series with HeLa [2] was Active.
With `NS(=O)(=O)c1ccc(CCNC(=O)Cn2ccnc2[N+](=O)[O-])cc1`, at Carbonic anhydrase 9, the pKi is 8.10.
As for `CS(=O)(=O)NCCn1ccnc1[N+](=O)[O-]`, the pKi on Carbonic anhydrase 12, on Carbonic anhydrase 9, on Carbonic anhydrase 2 and at Carbonic anhydrase 1 was under 4.70 in each case.
